# MEKK3 PB1 HTS – modulators of MEKK3-MEK5 PB1 binding, primary screen, biochemical, wildtype MEKK3, multiplex bead flow cytometry, Alexa488-MEK5. bead-based flow cytometry, Alexa488-MEK5 binding to MEKK3; actives lie on both sides; 0 = blocked by unlabeled MEK5, 100 = vehicle. binding response (% of control), % at 10 µM. 290,000 tested, 1.4% active;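 active means binding response more than 3 SD above or below the average of its plate-row segment, actives on both sides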;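 further: Alexa488 bead fluorescence after subtracting the streptavidin-only scavenger bead signal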
# Target sequence (Q99759 whole entry, looked up): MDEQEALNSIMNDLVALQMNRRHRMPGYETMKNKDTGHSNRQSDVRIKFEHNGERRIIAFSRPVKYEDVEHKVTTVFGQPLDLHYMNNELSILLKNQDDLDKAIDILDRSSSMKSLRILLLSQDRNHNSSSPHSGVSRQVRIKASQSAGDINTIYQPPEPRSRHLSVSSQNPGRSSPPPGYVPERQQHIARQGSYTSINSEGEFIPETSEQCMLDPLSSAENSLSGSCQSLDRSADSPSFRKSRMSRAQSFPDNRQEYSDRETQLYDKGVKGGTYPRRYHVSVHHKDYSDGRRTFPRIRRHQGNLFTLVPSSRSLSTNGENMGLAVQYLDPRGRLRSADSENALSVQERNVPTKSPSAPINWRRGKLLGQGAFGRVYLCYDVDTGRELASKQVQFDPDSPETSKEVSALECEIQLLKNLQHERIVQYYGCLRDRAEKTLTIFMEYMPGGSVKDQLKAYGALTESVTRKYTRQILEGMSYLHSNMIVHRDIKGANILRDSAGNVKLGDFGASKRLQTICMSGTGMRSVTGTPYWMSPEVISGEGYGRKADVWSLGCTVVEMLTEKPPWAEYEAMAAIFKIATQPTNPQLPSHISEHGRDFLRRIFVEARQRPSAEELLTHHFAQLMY
# IMP-1 inh – IMP-1 metallo-beta-lactamase inhibitors, primary screen, biochemical, epi-absorbance readout, Pseudomonas aeruginosa enzyme. purified IMP-1, nitrocefin hydrolysis, epi-absorbance fluorescence. inhibition, % at 5.6 µM. 290,000 tested, 0.45% active;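 active means inhibition above the mean plus 3 SD of all compounds in the same screening run, cut at about 4.5% in these data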;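 further: 0% = IMP-1 with DMSO and 100% = DMSO wells lacking enzyme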
#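 System – purified recombinant IMP-1 beta-lactamase · Input – IMP-1 dispensed at 0.2 nM · Timing – 15 min preincubation plus 25 min reaction at 25 °C · Signal – Epi-absorbance fluorescence, 480 nm excitation, 530 nm emission · Measure – percent IMP-1 inhibition derived from blank-referenced optical density · Controls – Enzyme-plus-DMSO low control, enzyme-free DMSO high control · Replication – singlicate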
# VIM-2 inh – VIM-2 metallo-beta-lactamase inhibitors, primary screen, biochemical, epi-absorbance readout, Pseudomonas aeruginosa enzyme | purified VIM-2, nitrocefin hydrolysis, epi-absorbance fluorescence | inhibition, % at 5.6 µM | 290,000 tested, 0.89% active | AID 1527, 2009;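 active means inhibition above the mean of all tested compounds plus 3 SD, cutoff set per screening run, cut at about 7.5% in these data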;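 further: red hydrolysis product quenches plate fluorescence so inhibitors raise well fluorescence; 0% = enzyme with DMSO and 100% = DMSO without enzyme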
# MEKK2mut PB1 HTS – MEK5 binding signal on mutant MEKK2 PB1, primary screen, biochemical, multiplex bead flow cytometry, Alexa488-MEK5. Alexa488-MEK5 binding to MEKK2 mutant. percent response, % at 10 µM. 290,000 tested, 0.35% active; in the data active means percent response above about 24%, passing the limit was not always enough
# MEKK2 WT-MEK5 – modulators of MEK5 binding to wildtype MEKK2, primary screen, biochemical, multiplex bead flow cytometry, Alexa488-MEK5; Alexa488-MEK5 binding to MEKK2 WT; actives lie on both sides; binding response (% of control), % at 10 µM; AID 1531, 2009; 290,000 tested, 1.1% active; Mitogen-activated protein kinase kinase kinase 2 (Homo sapiens), Q9Y2U5; in the data active means binding response below about 67% or above about 130%
# MEKK2wt confirm – modulators of MEK5 binding to wildtype MEKK2, confirmation, biochemical, single concentration, multiplex bead flow cytometry; Alexa488-MEK5 binding to MEKK2 WT; actives lie on both sides; 5,900 tested, 2.4% active; binding response (% of control), % at 10 µM; AID 1892, 2009; shares compounds with MEKK3 PB1 HTS; in the data active means binding response below about 16% or above about 210%; inactive means in between
# MEKK2mut confirm – mutant MEKK2 PB1-MEK5 binding signal retest – biochemical, single concentration, multiplex bead flow cytometry, confirmation | 5,900 tested, 2% active | shares compounds with MEKK3 PB1 HTS | Alexa488-MEK5 binding to MEKK2 mutant | percent response, % at 10 µM; in the data active means percent response mostly above about 71%, no sharp cut-off; inactive means mostly below about 38%;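 further: higher means compound restores mutant binding toward wildtype level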
# MEKK3-MEK5 inh – MEKK3 wild-type PB1 binding to MEK5, inhibitors, confirmation, biochemical, bead multiplex flow cytometry, single concentration, wildtype; shares compounds with MEKK3 PB1 HTS; Alexa488-MEK5 binding to MEKK3; hits give low values; binding response (% of control), % at 10 µM; 5,900 tested, 1.8% active; AID 1894, 2009;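 active means binding response below 72% of control, or above a set upper limit, though filed actives all read lower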;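 further: 100% = DMSO only wells and 0% = binding blocked by excess unlabeled MEK5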
# An asterisk follows results filed as active; / = no result shown; [ ] = another dose, or the depositor's remark. Rows were chosen to be rich in hits. Some 3.4% of all compounds tested hit in one or more screens of this group.
SMILES,MEKK3 PB1 HTS,IMP-1 inh,VIM-2 inh,MEKK2mut PB1 HTS,MEKK2 WT-MEK5,MEKK2wt confirm,MEKK2mut confirm,MEKK3-MEK5 inh
C[N+]1(CCC(=O)c2ccccc2)CCCCC1,2.0*[inhibitor],-1,0,-13,2.0*[inhibitor],117,11,114
CC(NC(=O)c1ccccc1F)c1nnc(SCC(=O)Nc2nccs2)n1C (configuration not stated),99,-1,-3,-7,97,/,/,/
CCOC(=O)c1c(NC(=S)Nc2ccc(Cl)cc2)sc2c1CCN(C)C2,118,-2,2,-1,81,/,/,/
Cc1c(C(=O)NCc2ccccn2)sc2nc(-c3ccc(F)cc3)cn12,97,-5,-2,-2,94,/,/,/
CC(C)(C)C(=O)NC(=S)NCCc1ccccc1,1.0*[inhibitor],-1,-2,-39,1.0*[inhibitor],102,0,105
CCNc1nc(N2CCCCC2)nc(-n2nnc(C(=O)OCC)c2C)n1,60*[inhibitor],-2,-3,-12,61*[inhibitor],67,0,101
CCCOC(=O)CC1C(=O)NCCN1C(=O)OC(C)(C)C (configuration not stated),39*[inhibitor],-1,0,-18,48,103,-1,102
CNC(=S)N1CCN(C(=O)C2CCCO2)CC1 (configuration not stated),67*[inhibitor],-4,0,-2,94,102,0,103
CCOC(=O)C(NC(=O)Nc1ccc(Cl)cn1)(Oc1ccc(F)cc1)C(F)(F)F (configuration not stated),152*,-3,-3,3,103,107,11,105
Nc1nc(CSCCO)nc(Nc2ccccc2)n1,108,-2,0,9,111,/,/,/
NC(=O)CC(NC(=O)Cc1cccc2ccccc12)c1ccc(NC2CCCCCCC2)c([N+](=O)[O-])c1 (configuration not stated),100,/,/,3,97,/,/,/
CCCCN(C)CC(O)Cn1cc(/C=C/C(=O)c2ccc(OCC)cc2)c2ccccc21 (configuration not stated),108,-4,-4,62*,200*,169,42,101
CCc1ccc(OCC(=O)Nc2ncn[nH]2)cc1,103,-3,-4,2,99,/,/,/
CC1=NN(c2ccccc2)C(=O)/C1=C/C=C/c1ccccc1,129*,0,-3,-1,100,101,4,101
CCOc1ccc(Nc2nc(Cc3nnc(SCC(N)=O)o3)cs2)cc1,78,-4,-3,-10,83,/,/,/
COC(=O)c1sccc1NC(=O)c1ccc(OC)c([N+](=O)[O-])c1,108,-3,-4,2,101,/,/,/
Cc1ccc2c(c1)C(=C(C#N)C#N)C(=O)N2CCN1CCOCC1,104,0,-1,3,106,/,/,/
Cc1onc(-c2ccccc2)c1C(=O)Nc1c(C)n(C)n(-c2ccccc2)c1=O,98,-3,-1,0,93,/,/,/
Cc1ccc(-n2c(=O)cc(NCc3cccnc3)[nH]c2=O)cc1,104,-3,0,12,109,/,/,/
CCn1c(SCC(=O)Nc2nc(-c3ccc(C)cc3)cs2)nnc1-c1ccccc1,104,-4,-7,0,95,/,/,/
Cn1ccnc1Sc1cc(NCCCO)c([N+](=O)[O-])c2nonc12,132*,-2,4,0,113,101,-2,99
S=C(Nc1ccc(Cl)cc1)NC1CC2CCC(C1)N2Cc1ccccc1 (configuration not stated),110,-3,-2,41,156*,142,28,110
Cc1onc(-c2ccccc2)c1C(=O)NCc1ccc2c(c1)OCO2,102,-1,-3,1,-6.0*[inhibitor],105,2,104
O=[n+]1c2c(n([O-])c3cc(Br)ccc31)CCCC2,108,-1,-2,-1,100,/,/,/
Clc1ccc(OCCCN2CCCC2)cc1Cl,131*,-3,-1,1,107,115,5,104
CCS(=O)(=O)c1ccc(O)c(NC(=O)COc2ccc(OC)cc2)c1,90,-2,-4,-2,96,/,/,/
